Source: ChEMBL document CHEMBL1127368, “Selective kappa-opioid agonists: synthesis and structure-activity relationships of piperidines incorporating on oxo-containing acyl group” (J Med Chem, 1994)

Experiments:
[1] = biological target: Kappa-type opioid receptor (Mus musculus, UniProt P33534); assay: Evaluated for the binding affinity at kappa receptor
[2] = tested on: Mus musculus; assay: Tested for in vivo antinociceptive activity in mouse abdominal constriction assay; type: functional; details: Abdomen
Procedure, shortened: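 Mice of 20-35 g. Abdominal constriction induced with phenyl-p-benzoquinone. Ten animals per dose. ED50 with 95% confidence intervals obtained by regression analysis.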

[3] = tested on: Mus musculus; assay: Tested for in vivo antinociceptive activity in mouse tail-flick assay; type: functional
Procedure, shortened: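 Tail-flick antinociception in mice of 20-35 g. Ten animals per dose. ED50 with 95% confidence intervals obtained by probit analysis.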

[4] = tested on: Mus musculus; assay: Tested for in vivo locomotor impairment/sedation in mouse rotarod test; type: functional
Procedure, shortened: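 Locomotor impairment/sedation measured on a rotarod in mice of 20-35 g. Ten animals per dose. ED50 with 95% confidence intervals obtained by regression analysis.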

[5] = biological target: Sigma non-opioid intracellular receptor 1 (Mus musculus, UniProt O55242); assay: Evaluated for the binding affinity at sigma receptor
Sequence of Sigma non-opioid intracellular receptor 1 (O55242 whole entry): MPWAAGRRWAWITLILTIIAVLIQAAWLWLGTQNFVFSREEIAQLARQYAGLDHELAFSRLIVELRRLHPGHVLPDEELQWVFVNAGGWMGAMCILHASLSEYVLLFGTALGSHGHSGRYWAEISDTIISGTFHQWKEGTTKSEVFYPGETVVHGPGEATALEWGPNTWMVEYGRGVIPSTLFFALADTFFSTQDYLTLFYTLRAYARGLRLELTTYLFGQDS

[6] = tested on: Rattus norvegicus; assay: Tested for in vivo locomotor impairment/sedation in rat rotarod; type: functional
Procedure, shortened: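 Male SD rats, 180-350 g. Trained in six 5-min sessions over 2 days. Rotarod accelerated from 3 to 30 rpm across five sessions. Ten animals per dose. ED50 with 95% confidence intervals obtained by regression analysis.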

[7] = tested on: Rattus norvegicus; assay: Tested for in vivo antinociceptive activity in rat abdominal constriction; type: functional; details: Abdomen
Procedure, shortened: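 Male SD rats, 180-350 g. Abdominal constriction induced with phenyl-p-benzoquinone. Ten animals per dose. ED50 with 95% confidence intervals obtained by probit analysis.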

[8] = biological target: Mu-type opioid receptor (Mus musculus, UniProt P42866); assay: Evaluated for the binding affinity at mu receptor
Sequence of Mu-type opioid receptor (P42866 whole entry): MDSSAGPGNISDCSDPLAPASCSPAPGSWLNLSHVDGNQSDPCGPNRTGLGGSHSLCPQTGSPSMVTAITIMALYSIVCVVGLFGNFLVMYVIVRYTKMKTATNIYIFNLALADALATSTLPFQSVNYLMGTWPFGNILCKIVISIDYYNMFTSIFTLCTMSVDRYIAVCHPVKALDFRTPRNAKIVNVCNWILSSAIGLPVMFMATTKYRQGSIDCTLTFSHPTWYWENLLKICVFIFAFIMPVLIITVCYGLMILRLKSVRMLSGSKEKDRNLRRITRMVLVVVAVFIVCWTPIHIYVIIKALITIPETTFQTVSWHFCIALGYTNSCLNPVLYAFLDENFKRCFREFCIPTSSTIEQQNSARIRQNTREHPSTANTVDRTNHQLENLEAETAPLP

[9] = biological target: Delta-type opioid receptor (Mus musculus, UniProt P32300); assay: Evaluated for the binding affinity at delta receptor
Sequence of Delta-type opioid receptor (P32300 whole entry): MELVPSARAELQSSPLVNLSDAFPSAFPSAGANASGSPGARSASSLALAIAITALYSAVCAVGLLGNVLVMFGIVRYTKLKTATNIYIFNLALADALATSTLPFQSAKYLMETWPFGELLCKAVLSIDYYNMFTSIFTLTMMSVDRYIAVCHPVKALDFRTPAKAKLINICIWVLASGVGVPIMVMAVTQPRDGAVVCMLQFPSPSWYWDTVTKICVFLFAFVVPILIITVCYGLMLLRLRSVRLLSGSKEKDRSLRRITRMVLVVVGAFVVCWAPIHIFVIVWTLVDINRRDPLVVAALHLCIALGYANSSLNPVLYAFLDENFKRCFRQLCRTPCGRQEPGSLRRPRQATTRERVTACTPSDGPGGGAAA

[10] = tested on: Rattus norvegicus; assay: Tested for in vivo antinociceptive activity in rat abdominal constriction assay; details: Abdomen

Sequence of Kappa-type opioid receptor (P33534 whole entry): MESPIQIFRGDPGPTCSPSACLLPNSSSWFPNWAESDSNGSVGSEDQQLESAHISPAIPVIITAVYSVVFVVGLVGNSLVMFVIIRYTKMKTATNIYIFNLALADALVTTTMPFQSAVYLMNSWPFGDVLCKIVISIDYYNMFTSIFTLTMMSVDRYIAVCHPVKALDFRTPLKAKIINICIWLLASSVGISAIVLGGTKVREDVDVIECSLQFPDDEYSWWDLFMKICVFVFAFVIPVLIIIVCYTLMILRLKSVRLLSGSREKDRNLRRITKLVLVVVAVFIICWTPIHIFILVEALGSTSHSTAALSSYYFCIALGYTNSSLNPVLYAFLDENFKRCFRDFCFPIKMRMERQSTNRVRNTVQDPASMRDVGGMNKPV

Question: For `C=CCN(C)C[C@@H]1CCCCN1C(=O)Cc1ccc2c(c1)CCCC2=O`, which Ki [1] is on record?
Answer: 19.2 nM

Question: And the ED50 [2]?
Answer: 0.37 µmol/kg

Question: And the ED50 [3]?
Answer: 3.42 µmol/kg

Question: And the ED50 [4]?
Answer: 8.66 µmol/kg

Question: Which results are given for `O=C1CCCc2cc(CC(=O)N3CCCC[C@H]3CN3CCCC3)ccc21`?
Answer: Ki [1]: 7.6 nM; ED50 [2]: 0.35 µmol/kg; ED50 [3]: 0.59 µmol/kg

Question: `CCCN(C)C[C@@H]1CCCCN1C(=O)Cc1ccc2c(c1)CCCC2=O` was tested. Which Ki [1] did it give?
Answer: 22.2 nM

Question: And the ED50 [2]?
Answer: 0.62 µmol/kg

Question: And the ED50 [3]?
Answer: 6.81 µmol/kg

Question: And the ED50 [4]?
Answer: 7.99 µmol/kg

Question: For `O=C(Cc1ccc2c(c1)CCCC2)N1CCCC[C@H]1CN1CCCC1`, which Ki [1] is on record?
Answer: 0.81 nM

Question: What about the ED50 [2] of the same molecule?
Answer: 0.57 µmol/kg

Question: What about the ED50 [3] of the same molecule?
Answer: 2.67 µmol/kg

Question: `CC(C)N(C)C[C@@H]1CCCCN1C(=O)Cc1ccc2c(c1)CCCC2=O` was tested. Which Ki [1] did it give?
Answer: 4.07 nM

Question: And the ED50 [2]?
Answer: 0.22 µmol/kg

Question: And the ED50 [3]?
Answer: 1.2 µmol/kg

Question: What about the ED50 [4] of the same molecule?
Answer: 1.02 µmol/kg

Question: `O=C1CCCc2ccc(CC(=O)N3CCCC[C@H]3CN3CCCC3)cc21` was tested. Which Ki [1] did it give?
Answer: 5.61 nM

Question: And the ED50 [2]?
Answer: ~1 µmol/kg

Question: What about the ED50 [3] of the same molecule?
Answer: > 3 µmol/kg

Question: Which results are given for `CCN(C)C[C@@H]1CCCCN1C(=O)Cc1ccc2c(c1)CCCC2=O`?
Answer: Ki [1]: 10.3 nM; ED50 [2]: 0.18 µmol/kg; ED50 [3]: 1.77 µmol/kg; ED50 [4]: 2.3 µmol/kg

Question: What does the source list for `CN(C[C@@H]1CCCCN1C(=O)Cc1ccc2c(c1)CCCC2=O)C1CCCC1`?
Answer: Ki [1]: 20 nM; ED50 [2]: 0.55 µmol/kg; ED50 [3]: 6.34 µmol/kg; ED50 [4]: 10 µmol/kg

Question: What does the source list for `CCN(CC)C[C@@H]1CCCCN1C(=O)Cc1ccc2c(c1)CCCC2=O`?
Answer: Ki [1]: 80.3 nM; ED50 [2]: 1.2 µmol/kg; ED50 [3]: 12.6 µmol/kg; ED50 [4]: 23.7 µmol/kg

Question: What does the source list for `CN(C)C[C@@H]1CCCCN1C(=O)Cc1ccc2c(c1)CCCC2=O`?
Answer: Ki [1]: 47 nM; Ki [5]: 1210 nM; ED50 [2]: 0.47 µmol/kg; ED50 [3]: 2.15 µmol/kg; ED50 [6]: 26.5 µmol/kg; ED50 [4]: 5.1 µmol/kg; ED50 [7]: 0.73 µmol/kg; Ki [8]: 6790 nM; Ki [9]: > 100 nM

Question: With `CN(C[C@@H]1CCCCN1C(=O)Cc1ccc2c(c1)CCCC2=O)C1CC1` as the molecule, how does the Ki [1] read?
Answer: 52.1 nM

Question: And the ED50 [2]?
Answer: 0.4 µmol/kg

Question: What about the ED50 [3] of the same molecule?
Answer: 7.85 µmol/kg

Question: What about the ED50 [4] of the same molecule?
Answer: 13.7 µmol/kg

Question: With `CN(CC1CC1)C[C@@H]1CCCCN1C(=O)Cc1ccc2c(c1)CCCC2=O` as the molecule, how does the Ki [1] read?
Answer: 30.4 nM

Question: And the ED50 [2]?
Answer: 1.36 µmol/kg

Question: What about the ED50 [3] of the same molecule?
Answer: 16.5 µmol/kg

Question: And the ED50 [4]?
Answer: 16.6 µmol/kg

Question: For `C#CCN(C)C[C@@H]1CCCCN1C(=O)Cc1ccc2c(c1)CCCC2=O`, which Ki [1] is on record?
Answer: 6.24 nM

Question: And the ED50 [2]?
Answer: 0.16 µmol/kg

Question: What about the ED50 [3] of the same molecule?
Answer: 5.11 µmol/kg

Question: What about the ED50 [4] of the same molecule?
Answer: 4.12 µmol/kg

Question: `O=C1CCCCc2cc(CC(=O)N3CCCC[C@H]3CN3CCCC3)ccc21` was tested. Which Ki [1] did it give?
Answer: 5.44 nM

Question: What about the ED50 [2] of the same molecule?
Answer: > 1.5 µmol/kg

Question: What about the ED50 [3] of the same molecule?
Answer: > 3 µmol/kg

Question: With `CN(C[C@@H]1CCCCN1C(=O)Cc1ccc2c(c1)CCCC2=O)C(C)(C)C` as the molecule, how does the Ki [1] read?
Answer: > 100 nM

Question: What about the ED50 [3] of the same molecule?
Answer: > 30 µmol/kg

Question: For `CN(C[C@@H]1CCCCN1C(=O)Cc1ccc2c(c1)CCCC2=O)C1CCC1`, which Ki [1] is on record?
Answer: 34.8 nM

Question: And the ED50 [2]?
Answer: 0.34 µmol/kg

Question: What about the ED50 [3] of the same molecule?
Answer: 1.45 µmol/kg

Question: What about the ED50 [4] of the same molecule?
Answer: 3.32 µmol/kg

Question: For `O=C1CCc2cc(CC(=O)N3CCCC[C@H]3CN3CCCC3)ccc21`, which Ki [1] is on record?
Answer: 7.93 nM

Question: And the ED50 [2]?
Answer: > 1.5 µmol/kg

Question: What about the ED50 [3] of the same molecule?
Answer: > 30 µmol/kg

Question: For `O=C1CCCc2sc(CC(=O)N3CCCC[C@H]3CN3CCCC3)cc21`, which Ki [1] is on record?
Answer: 6.54 nM

Question: What about the ED50 [2] of the same molecule?
Answer: 1.41 µmol/kg

Question: And the ED50 [3]?
Answer: 13.5 µmol/kg

Question: Which results are given for `O=C(Cc1ccc(C(F)(F)F)cc1)N1CCCC[C@H]1CN1CCCC1`?
Answer: Ki [1]: 0.64 nM; ED50 [2]: 0.1 µmol/kg; ED50 [3]: 0.32 µmol/kg; ED50 [6]: 0.35 µmol/kg; ED50 [4]: 0.28 µmol/kg; ED50 [7]: 0.11 µmol/kg

Question: For `CN1CC[C@]23c4c5ccc(O)c4O[C@H]2[C@@H](O)C=C[C@H]3[C@H]1C5` [MORPHINE], which ED50 [2] is on record?
Answer: 1.34 µmol/kg

Question: What about the ED50 [3] of the same molecule?
Answer: 9.8 µmol/kg

Question: What about the ED50 [10] of the same molecule?
Answer: 0.86 µmol/kg
